Test results taken from ChEMBL document CHEMBL1828578, “Antimalarial activities of new guanidylimidazole and guanidylimidazoline derivatives” (J Med Chem, 2011).
Values after ≈ are worked out from the molar mass of the structure shown. Active and inactive are the calls of the source. The calls are words filed in the database; no cut-off is given here.

Key:
[1] = Metabolic stability of the compound in human liver microsomes assessed as half life at 1 uM by LC-MS analysis; format: ADME, Microsome
Procedure, shortened: (§1)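 Compound at 1 μM final (from 10 or 20 mM DMSO stocks) was incubated with 0.5 mg/mL pooled human or mouse liver microsomes. The mix held 1.3 mM NADP and 3.3 mM MgCl₂ in 0.1 M PBS pH 7.4, and the reaction was started with 1 U/mL G6PD. Incubation was at 37 °C with shaking, and samples were quenched with cold acetonitrile at 0, 10, 20, 30 and 60 min.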

Plasmodium berghei [2] = experiment: Antimalarial activity against Plasmodium berghei in exoerythrocytic mouse model assessed as causal prophylaxis at 160 mg/kg/day, po administered one day before infection, on day of infection and one day post infection; format: functional, organism-based
Procedure, shortened: (§2)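 P. berghei sporozoite exoerythrocytic mouse model. Compound was ground and suspended in hydroxyethylcellulose plus Tween 80, then given po at several dose levels once daily: the day before, 4 h before, and the day after sporozoite inoculation. Mice alive on day 31 with no parasites in any blood film were scored as protected.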

Plasmodium berghei [3] = experiment: Antimalarial activity against Plasmodium berghei in exoerythrocytic mouse model assessed as causal prophylaxis at 320 mg/kg/day, po administered one day before infection, on day of infection and one day post infection; format: functional, organism-based; procedure, shortened: as §2
[4] = Metabolic stability of the compound in mouse liver microsomes assessed as half life at 1 uM by LC-MS analysis; format: ADME, Microsome; procedure, shortened: as §1
Plasmodium falciparum [5] = experiment: Antimalarial activity against sporozoites stage of Plasmodium falciparum D6 after 3 days by microdilution technique; format: functional, organism-based; conditions: D6, 72 h, in the assay text read “blood stage” for “sporozoites stage”
Procedure, shortened: (§3)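 P. falciparum clones were tested in vitro using a modified semiautomated microdilution technique.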

Plasmodium falciparum [6] = experiment: Antimalarial activity against […] of Plasmodium falciparum W2 after for 3 days by microdilution technique; format: functional, organism-based; conditions: W2, 72 h; procedure, shortened: as §3
Plasmodium falciparum [7] = experiment: Antimalarial activity against […] of Plasmodium falciparum TM91C235 after for 3 days by microdilution technique; format: functional, organism-based; conditions: TM91C235, 72 h; procedure, shortened: as §3
Mus musculus [8] = experiment: Toxicity in exoerythrocytic mouse model assessed as reduction in body weight at 160 mg/kg/day, po administered one day before infection, on day of infection and one day post infection measured on day 31; format: organism-based; set-up: route oral; conditions: in vivo
Mus musculus [9] = experiment: Toxicity against exoerythrocytic mouse model assessed as reduction in body weight at 320 mg/kg/day, po administered one day before infection, on day of infection and one day post infection measured up to 31 days; format: organism-based; set-up: route oral; conditions: in vivo, 744 h
[10] = Metabolic stability of the compound in rhesus monkey microsomes assessed as half life at 1 uM by LC-MS analysis; format: ADME, Macaca mulatta, Microsome
Plasmodium cynomolgi [11] = experiment: Antimalarial activity against sporozoites stage of Plasmodium cynomolgi infected in Rhesus monkey assessed as delay in patency at 0.316 mg/kg/day, po administered one day before infection, on day of infection and one day post infection; format: functional
Procedure, shortened: (§4)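 Causal prophylaxis test in Rhesus monkeys inoculated with P. cynomolgi sporozoites, two monkeys per group. Drug was given orally on days −1, 0 and +1 relative to inoculation. Patency was the first day parasites were detected in blood smears, and the delay was counted against vehicle-treated controls.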

Plasmodium cynomolgi [12] = experiment: Antimalarial activity against sporozoites stage of Plasmodium cynomolgi infected in Rhesus monkey assessed as delay in patency at 50 mg/kg/day, po administered one day before infection, on day of infection and one day post infection; format: functional; procedure, shortened: as §4
Plasmodium cynomolgi [13] = experiment: Antimalarial activity against sporozoites stage of Plasmodium cynomolgi infected in Rhesus monkey assessed as delay in patency at 1.78 mg/kg/day, po administered one day before infection, on day of infection and one day post infection; format: functional; procedure, shortened: as §4

SMILES | half-life at 1 µM [1] [min] | Activity (Plasmodium berghei [2]) | Activity (Plasmodium berghei [3]) | half-life at 1 µM [4] [min] | IC50 (Plasmodium falciparum [5]) [µg/mL] | IC50 (Plasmodium falciparum [6]) [µg/mL] | IC50 (Plasmodium falciparum [7]) [µg/mL] | Activity (Mus musculus [8]) | Activity (Mus musculus [9]) | half-life at 1 µM [10] [min] | Time (Plasmodium cynomolgi [11]) [days] | Time (Plasmodium cynomolgi [12]) [days] | Time (Plasmodium cynomolgi [13]) [days]
CC(C)C(=O)N/C(=N/c1nccn1Cc1ccccc1)Nc1ccc(Cl)c(Cl)c1 | 19.7 | inactive | inactive | 11 | > 2 | > 2 | > 2 |  |  |  |  |  | 
CC(C)N1CCN=C1/N=C(/Nc1ccc(Cl)c(Cl)c1)N1CCCCC1 | > 60 |  |  | 21.5 | 0.4 (≈ 1.05 µM) | 0.2 (≈ 0.523 µM) | 0.3 (≈ 0.785 µM) | Toxic | Toxic |  |  |  | 
CC(C)N/C(=N\c1nccn1CC(C)(C)C)Nc1ccc(Cl)c(Cl)c1 | 20.3 | inactive | inactive |  | 1.1 (≈ 2.88 µM) | 1.5 (≈ 3.92 µM) |  |  |  |  |  |  | 
CC(C)N1CCN=C1/N=C(\N)Nc1ccc(Cl)c(Cl)c1 | > 60 |  |  | > 60 | 1.4 (≈ 4.46 µM) | 0.7 (≈ 2.23 µM) | 1.2 (≈ 3.82 µM) |  |  | 36.3 |  |  | 
CC(C)N/C(=N\C1=NCCN1C(C)C)Nc1ccc(Cl)c(Cl)c1 | 50.7 | inactive |  | 13.6 | 0.5 (≈ 1.4 µM) | 0.4 (≈ 1.12 µM) | 0.7 (≈ 1.96 µM) | Toxic | Toxic |  |  |  | 
CC(C)N/C(=N\c1nccn1C(C)(C)C)Nc1ccc(Cl)c(Cl)c1 | 48 |  |  | 9 | 1.4 (≈ 3.8 µM) | 0.4 (≈ 1.09 µM) | 0.9 (≈ 2.44 µM) | Toxic | Toxic |  |  |  | 
COc1cc(C)c2c(Oc3cccc(C(F)(F)F)c3)c(OC)cc(NC(C)CCCN)c2n1 (stereo not drawn) [TAFENOQUINE] |  |  |  |  |  |  |  |  |  |  | 2 |  | 
N/C(=N\c1nccn1Cc1ccccc1)Nc1ccc(Cl)c(Cl)c1 | > 60 | inactive | inactive | 37 | > 2 | > 2 | > 2 |  |  |  |  |  | 
CC(C)n1ccnc1/N=C(\N)Nc1ccc(Cl)c(Cl)c1 | > 60 | Active | Active | 27.7 | 2.8 (≈ 8.97 µM) | 0.7 (≈ 2.24 µM) | 2.4 (≈ 7.69 µM) |  |  | > 60 |  |  | 
CCC(CC)C(=O)N/C(=N/c1nccn1C(C)(C)C)Nc1ccc(Cl)c(Cl)c1 | 26 | inactive |  | 12.5 | > 5 | > 5 | > 5 |  |  |  |  |  | 
CC(C)C(=O)N/C(=N/c1nccn1C(C)C)Nc1ccc(Cl)c(Cl)c1 | > 60 |  |  | > 60 | 2.5 (≈ 6.54 µM) | 1 (≈ 2.62 µM) | 2.2 (≈ 5.75 µM) |  |  |  |  |  | 
CC(C)(C)C(=O)N/C(=N/c1nccn1C(C)(C)C)Nc1ccc(Cl)c(Cl)c1 | > 60 |  |  | > 60 | > 5 | > 5 | > 5 |  |  |  |  |  | 
CC(C)n1ccnc1/N=C(/NC(=O)C(C)(C)C)Nc1ccc(Cl)c(Cl)c1 | > 60 | inactive | inactive | > 60 | > 5 | > 5 | > 5 |  |  |  |  |  | 
CC(C)n1ccnc1/N=C(/Nc1ccc(Cl)c(Cl)c1)NC(C)(C)C | 40.4 | inactive | inactive | 18.2 | 1.1 (≈ 2.99 µM) | 1 (≈ 2.72 µM) |  |  |  |  |  |  | 
CC(C)N/C(=N\c1nccn1C(C)C)Nc1ccc(Cl)c(Cl)c1 | 22.5 |  |  | 5.9 | 2.6 (≈ 7.34 µM) | 0.8 (≈ 2.26 µM) | 2.4 (≈ 6.77 µM) |  |  | 7.8 |  | 9 | 
CCC(CC)C(=O)N/C(=N/c1nccn1C(C)C)Nc1ccc(Cl)c(Cl)c1 | > 60 | inactive | inactive | > 60 | 1 (≈ 2.44 µM) | 0.3 (≈ 0.731 µM) | 2.9 (≈ 7.07 µM) |  |  |  |  |  | 
CC(C)n1ccnc1/N=C(\NCC(C)(C)C)Nc1ccc(Cl)c(Cl)c1 | 32.9 | inactive | inactive | 10.8 | 1.4 (≈ 3.66 µM) | 0.9 (≈ 2.35 µM) |  |  |  |  |  |  | 
CC(C)(C)n1ccnc1/N=C(\N)Nc1ccc(Cl)c(Cl)c1 | > 60 | inactive | inactive | 48 | 1.6 (≈ 4.9 µM) | 0.4 (≈ 1.23 µM) | 1.2 (≈ 3.68 µM) |  |  | 45 |  |  | 
CC(C)n1ccnc1/N=C(/NC(=O)Cc1ccccc1)Nc1ccc(Cl)c(Cl)c1 | > 60 | inactive | inactive | 50.8 | > 5 | > 5 | > 5 |  |  |  |  |  | 
CC(C)N/C(=N\c1ncc[nH]1)Nc1ccc(Cl)c(Cl)c1 | > 60 |  |  | 37.6 | > 5 | 0.6 (≈ 1.92 µM) | > 5 | Toxic | Toxic |  |  |  | 
CC(C)N/C(=N\c1nccn1Cc1ccccc1)Nc1ccc(Cl)c(Cl)c1 | 16 | inactive | inactive | 18 | 1.3 (≈ 3.23 µM) | 1.6 (≈ 3.98 µM) | 2.5 (≈ 6.21 µM) |  |  |  |  |  | 
CC(C)n1ccnc1/N=C(/Nc1ccc(Cl)c(Cl)c1)N1CCCCC1 | 27 | inactive | inactive | 19.7 | 0.5 (≈ 1.31 µM) | 0.3 (≈ 0.789 µM) | 0.3 (≈ 0.789 µM) |  |  | 7.8 |  |  | 
CC(C)n1ccnc1/N=C(/NC(=O)OC(C)(C)C)Nc1ccc(Cl)c(Cl)c1 | > 60 |  |  | > 60 | > 5 | > 5 | > 5 |  |  |  |  |  | 
COc1cc(NC(C)CCCN)c2ncccc2c1 (stereo not drawn) [PRIMAQUINE] |  |  |  |  |  |  |  |  |  |  |  |  | 5
CC(C)N1CCN=C1/N=C(/Nc1ccc(Cl)c(Cl)c1)NC(C)(C)C | > 60 | inactive |  | 16.6 | 0.4 (≈ 1.08 µM) | 0.4 (≈ 1.08 µM) |  | Toxic | Toxic |  |  |  | 
CC(C)N1CCN=C1/N=C(/Nc1ccc(Cl)c(Cl)c1)NC12CC3CC(CC(C3)C1)C2 | > 60 |  |  | > 60 | 0.3 (≈ 0.669 µM) | 0.2 (≈ 0.446 µM) | 0.2 (≈ 0.446 µM) |  |  |  |  |  | 
N/C(=N\c1ncc[nH]1)Nc1ccc(Cl)c(Cl)c1 | 42.5 | inactive | inactive | 23.6 | 0.5 (≈ 1.85 µM) | 1.4 (≈ 5.18 µM) | 2.5 (≈ 9.26 µM) |  |  |  |  |  | 
CC(C)(C)Cn1ccnc1/N=C(/Nc1ccc(Cl)c(Cl)c1)NC(C)(C)C | 12.1 | inactive | inactive | 11.7 | 0.8 (≈ 2.02 µM) | 0.8 (≈ 2.02 µM) |  |  |  |  |  |  | 
